Experimental data published in ChEMBL document CHEMBL4184148 (Bioorg Med Chem Lett, 2017).

Tests used:
[1] = molecular target: Testis-specific serine/threonine-protein kinase 3 (Homo sapiens) (UniProt Q96PN8); assay: Binding affinity to wild-type human full length TSSK3 (M1 to T268 residues) expressed in HEK293 cells at 1 uM by Kinomescan method relative to control; type: cell-based
Method in brief: (§1)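 Kinome-wide competition binding panel run by an outside provider, with each compound tested at a single concentration. Activity is read against the kinase panel.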

[2] = molecular target: Casein kinase I isoform gamma-1 (Homo sapiens) (UniProt Q9HCP0); assay: Binding affinity to wild-type human partial length CSNK1G1 (T15 to S353 residues) expressed in Escherichia coli BL21 at 1 uM by Kinomescan method relative to control
[3] = molecular target: Serine/threonine-protein kinase PAK 5 (Homo sapiens) (UniProt Q9P286); assay: Binding affinity to wild-type human partial length PAK7 (Y400 to H719 residues) expressed in Escherichia coli BL21 at 1 uM by Kinomescan method relative to control
[4] = molecular target: Homeodomain-interacting protein kinase 2 (Homo sapiens) (UniProt Q9H2X6); assay: Binding affinity to wild-type human partial length HIPK2 (M153 to S564 residues) expressed in HEK293 cells at 1 uM by Kinomescan method relative to control; type: cell-based
[5] = molecular target: Epithelial discoidin domain-containing receptor 1 (Homo sapiens) (UniProt Q08345); assay: Binding affinity to wild-type human partial length DDR1 (R565 to V876 residues) expressed in Escherichia coli BL21 at 1 uM by Kinomescan method relative to control
[6] = molecular target: Vascular endothelial growth factor receptor 3 (Homo sapiens) (UniProt P35916); assay: Binding affinity to wild-type human partial length FLT4 (E821 to E1196 residues) expressed in Escherichia coli BL21 at 1 uM by Kinomescan method relative to control
[7] = molecular target: Cyclin-dependent kinase 2 (Homo sapiens) (UniProt P24941); assay: Binding affinity to wild-type human full length CDK2 (M1 to L298 residues) expressed in Escherichia coli BL21 at 1 uM by Kinomescan method relative to control
[8] = molecular target: Vascular endothelial growth factor receptor 1 (Homo sapiens) (UniProt P17948); assay: Binding affinity to wild-type human partial length FLT1 (R781 to F1239 residues) expressed in Escherichia coli BL21 at 1 uM by Kinomescan method relative to control
[9] = molecular target: Serine/threonine-protein kinase 33 (Homo sapiens) (UniProt Q9BYT3); assay: Binding affinity to wild-type human full length STK33 (M1 to L514 residues) expressed in Escherichia coli BL21 at 1 uM by Kinomescan method relative to control; method in brief: as §1
[10] = molecular target: ALK tyrosine kinase receptor (Homo sapiens) (UniProt Q9UM73); assay: Binding affinity to wild-type human partial length ALK (I1088 to E1409 residues) expressed in HEK293 cells at 1 uM by Kinomescan method relative to control; type: cell-based
[11] = molecular target: Ephrin type-B receptor 1 (Homo sapiens) (UniProt P54762); assay: Binding affinity to wild-type human partial length EPHB1 (P589 to T911 residues) expressed in Escherichia coli BL21 at 1 uM by Kinomescan method relative to control
[12] = molecular target: Mitogen-activated protein kinase 1 (Homo sapiens) (UniProt P28482); assay: Binding affinity to wild-type human full length ERK2 (M1 to S360 residues) expressed in Escherichia coli BL21 at 1 uM by Kinomescan method relative to control
Method in brief: (§2)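 Run as one kinome-wide competition binding panel with each compound at a single fixed concentration. Results were plotted as a kinome-wide selectivity map.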

[13] = molecular target: Serine/threonine-protein kinase TBK1 (Homo sapiens) (UniProt Q9UHD2); assay: Binding affinity to wild-type human full length TBK1 (M1 to L729 residues) expressed in HEK293 cells at 1 uM by Kinomescan method relative to control; type: cell-based
[14] = molecular target: cGMP-dependent protein kinase 2 (Homo sapiens) (UniProt Q13237); assay: Binding affinity to wild-type human partial length PRKG2 (S422 to F762 residues) expressed in HEK293 cells at 1 uM by Kinomescan method relative to control; type: cell-based
[15] = molecular target: Tyrosine-protein kinase Tec (Homo sapiens) (UniProt P42680); assay: Binding affinity to wild-type human partial length TEC (L341 to D620 residues) expressed in Escherichia coli BL21 at 1 uM by Kinomescan method relative to control
[16] = molecular target: Dual specificity protein kinase CLK3 (Homo sapiens) (UniProt P49761); assay: Binding affinity to wild-type human full length CLK3 (M1 to R490 residues) expressed in Escherichia coli BL21 at 1 uM by Kinomescan method relative to control; method in brief: as §2
[17] = molecular target: Tyrosine-protein kinase ZAP-70 (Homo sapiens) (UniProt P43403); assay: Binding affinity to wild-type human partial length ZAP70 (D20 to G299 residues) expressed in HEK293 cells at 1 uM by Kinomescan method relative to control; type: cell-based
[18] = molecular target: Phosphatidylinositol 4-phosphate 5-kinase type-1 alpha (Homo sapiens) (UniProt Q99755); assay: Binding affinity to wild-type human full length PIP5K1A (M1 to H562 residues) expressed in Escherichia coli BL21 at 1 uM by Kinomescan method relative to control; method in brief: as §1
[19] = molecular target: Serine/threonine-protein kinase Nek10 (Homo sapiens) (UniProt Q6ZWH5); assay: Binding affinity to wild-type human partial length NEK10 (L488 to R809 residues) expressed in HEK293 cells at 1 uM by Kinomescan method relative to control; type: cell-based
[20] = molecular target: Ephrin type-B receptor 4 (Homo sapiens) (UniProt P54760); assay: Binding affinity to wild-type human partial length EPHB4 (H585 to G892 residues) expressed in Escherichia coli BL21 at 1 uM by Kinomescan method relative to control
[21] = molecular target: Mitogen-activated protein kinase 11 (Homo sapiens) (UniProt Q15759); assay: Binding affinity to wild-type human full length p38-beta (M1 to Q364 residues) expressed in Escherichia coli BL21 at 1 uM by Kinomescan method relative to control; method in brief: as §1
[22] = molecular target: Serine/threonine-protein kinase 3 (Homo sapiens) (UniProt Q13188); assay: Binding affinity to wild-type human partial length MST2 (D17 to E318 residues) expressed in Escherichia coli BL21 at 1 uM by Kinomescan method relative to control
[23] = molecular target: Proto-oncogene tyrosine-protein kinase Src (Homo sapiens) (UniProt P12931); assay: Binding affinity to wild-type human partial length SRC (L240 to L536 residues) expressed in Escherichia coli BL21 at 1 uM by Kinomescan method relative to control
[24] = tested on: Mast/stem cell growth factor receptor Kit (Homo sapiens), P10721 [D816V]; assay: Binding affinity to human partial length KIT D816V mutant (I571 to D952 residues) expressed in Escherichia coli BL21 at 1 uM by Kinomescan method relative to control
[25] = molecular target: Serine/threonine-protein kinase N2 (Homo sapiens) (UniProt Q16513); assay: Binding affinity to wild-type human partial length PKN2 (E634 to C984 residues) expressed in Escherichia coli BL21 at 1 uM by Kinomescan method relative to control

Sequence of Tyrosine-protein kinase Tec (Homo sapiens) (P42680 whole entry, the tested form may be a part): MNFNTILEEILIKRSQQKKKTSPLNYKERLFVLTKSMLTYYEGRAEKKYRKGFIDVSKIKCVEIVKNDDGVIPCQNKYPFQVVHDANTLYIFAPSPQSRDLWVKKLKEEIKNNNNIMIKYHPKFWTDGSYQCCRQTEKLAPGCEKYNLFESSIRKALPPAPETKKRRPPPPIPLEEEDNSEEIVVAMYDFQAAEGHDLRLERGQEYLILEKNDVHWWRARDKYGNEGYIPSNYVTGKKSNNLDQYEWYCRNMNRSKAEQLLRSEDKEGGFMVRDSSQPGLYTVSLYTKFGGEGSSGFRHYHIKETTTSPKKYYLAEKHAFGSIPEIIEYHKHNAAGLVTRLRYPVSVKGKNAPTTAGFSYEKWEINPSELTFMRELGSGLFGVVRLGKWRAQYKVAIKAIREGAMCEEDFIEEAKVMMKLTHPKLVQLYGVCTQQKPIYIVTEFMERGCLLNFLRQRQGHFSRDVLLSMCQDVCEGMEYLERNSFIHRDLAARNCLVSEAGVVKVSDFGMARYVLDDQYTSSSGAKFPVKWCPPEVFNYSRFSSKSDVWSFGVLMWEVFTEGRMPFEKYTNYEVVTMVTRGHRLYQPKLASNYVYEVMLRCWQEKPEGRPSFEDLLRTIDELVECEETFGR
Sequence of Phosphatidylinositol 4-phosphate 5-kinase type-1 alpha (Homo sapiens) (Q99755 whole entry, the tested form may be a part): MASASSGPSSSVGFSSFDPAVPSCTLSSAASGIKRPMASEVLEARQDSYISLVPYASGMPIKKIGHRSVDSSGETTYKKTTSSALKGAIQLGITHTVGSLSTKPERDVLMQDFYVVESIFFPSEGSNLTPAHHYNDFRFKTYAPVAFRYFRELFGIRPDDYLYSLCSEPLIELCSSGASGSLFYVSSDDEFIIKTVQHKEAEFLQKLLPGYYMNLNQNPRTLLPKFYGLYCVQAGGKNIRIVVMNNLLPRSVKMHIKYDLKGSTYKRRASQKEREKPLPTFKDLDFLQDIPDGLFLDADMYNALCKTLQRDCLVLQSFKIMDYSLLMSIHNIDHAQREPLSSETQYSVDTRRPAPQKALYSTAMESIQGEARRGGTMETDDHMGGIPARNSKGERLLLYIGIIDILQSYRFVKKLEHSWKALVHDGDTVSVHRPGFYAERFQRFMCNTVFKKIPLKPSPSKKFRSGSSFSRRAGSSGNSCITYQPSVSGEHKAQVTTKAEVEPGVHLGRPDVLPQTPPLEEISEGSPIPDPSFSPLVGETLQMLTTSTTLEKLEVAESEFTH
Sequence of Casein kinase I isoform gamma-1 (Homo sapiens) (Q9HCP0 whole entry, looked up, the tested form may be a part, canonical isoform): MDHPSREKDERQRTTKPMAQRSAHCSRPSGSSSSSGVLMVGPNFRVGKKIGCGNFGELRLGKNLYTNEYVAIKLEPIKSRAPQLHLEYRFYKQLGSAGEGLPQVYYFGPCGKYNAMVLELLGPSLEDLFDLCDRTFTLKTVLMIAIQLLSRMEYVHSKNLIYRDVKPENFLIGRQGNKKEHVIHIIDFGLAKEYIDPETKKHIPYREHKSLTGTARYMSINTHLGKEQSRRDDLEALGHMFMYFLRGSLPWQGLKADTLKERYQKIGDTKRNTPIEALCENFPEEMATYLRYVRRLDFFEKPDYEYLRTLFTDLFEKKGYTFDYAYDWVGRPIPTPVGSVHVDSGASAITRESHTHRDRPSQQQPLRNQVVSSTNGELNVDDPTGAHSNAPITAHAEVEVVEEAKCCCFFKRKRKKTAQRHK
Sequence of Mitogen-activated protein kinase 11 (Homo sapiens) (Q15759 whole entry, the tested form may be a part): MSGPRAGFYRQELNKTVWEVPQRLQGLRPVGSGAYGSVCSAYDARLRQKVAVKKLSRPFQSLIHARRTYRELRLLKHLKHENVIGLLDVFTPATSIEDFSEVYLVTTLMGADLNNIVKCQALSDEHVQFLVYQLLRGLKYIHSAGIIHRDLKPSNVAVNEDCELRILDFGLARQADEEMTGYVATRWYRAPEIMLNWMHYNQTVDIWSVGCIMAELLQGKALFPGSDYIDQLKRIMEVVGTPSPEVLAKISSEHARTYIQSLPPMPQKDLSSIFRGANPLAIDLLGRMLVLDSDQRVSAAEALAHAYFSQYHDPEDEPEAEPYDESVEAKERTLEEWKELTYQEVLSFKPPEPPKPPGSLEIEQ
Sequence of Homeodomain-interacting protein kinase 2 (Homo sapiens) (Q9H2X6 whole entry, looked up, the tested form may be a part): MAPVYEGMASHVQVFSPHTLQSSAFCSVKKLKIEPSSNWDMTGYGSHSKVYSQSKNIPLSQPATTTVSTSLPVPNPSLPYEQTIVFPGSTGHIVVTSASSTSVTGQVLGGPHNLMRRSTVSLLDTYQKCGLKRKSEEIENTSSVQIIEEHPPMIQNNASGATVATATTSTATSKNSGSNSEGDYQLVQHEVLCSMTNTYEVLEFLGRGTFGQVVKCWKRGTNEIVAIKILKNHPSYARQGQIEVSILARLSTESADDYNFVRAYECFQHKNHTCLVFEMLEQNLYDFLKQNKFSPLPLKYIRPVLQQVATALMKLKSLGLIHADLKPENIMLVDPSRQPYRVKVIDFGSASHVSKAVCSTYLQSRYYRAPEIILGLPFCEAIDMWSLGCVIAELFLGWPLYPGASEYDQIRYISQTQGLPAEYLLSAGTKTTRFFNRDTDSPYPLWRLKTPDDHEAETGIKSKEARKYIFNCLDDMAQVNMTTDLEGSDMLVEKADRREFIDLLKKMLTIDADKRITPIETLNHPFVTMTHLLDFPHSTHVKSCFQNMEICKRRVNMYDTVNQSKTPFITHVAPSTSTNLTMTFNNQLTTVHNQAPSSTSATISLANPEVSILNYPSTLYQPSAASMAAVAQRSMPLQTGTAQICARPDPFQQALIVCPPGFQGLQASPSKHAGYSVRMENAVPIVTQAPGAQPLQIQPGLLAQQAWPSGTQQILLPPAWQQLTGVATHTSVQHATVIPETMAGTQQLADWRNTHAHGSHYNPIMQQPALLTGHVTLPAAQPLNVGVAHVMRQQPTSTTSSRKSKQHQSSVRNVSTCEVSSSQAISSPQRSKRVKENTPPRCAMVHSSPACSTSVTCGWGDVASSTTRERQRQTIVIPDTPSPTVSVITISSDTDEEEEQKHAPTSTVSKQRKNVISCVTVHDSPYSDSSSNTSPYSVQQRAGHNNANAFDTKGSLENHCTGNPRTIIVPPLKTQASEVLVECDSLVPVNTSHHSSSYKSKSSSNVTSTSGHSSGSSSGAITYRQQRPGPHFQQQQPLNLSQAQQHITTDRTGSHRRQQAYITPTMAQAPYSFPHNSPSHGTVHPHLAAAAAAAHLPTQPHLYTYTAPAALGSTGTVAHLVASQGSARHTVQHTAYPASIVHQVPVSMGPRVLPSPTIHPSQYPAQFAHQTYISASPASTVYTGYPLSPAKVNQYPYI
Sequence of Mitogen-activated protein kinase 1 (Homo sapiens) (P28482 whole entry, the tested form may be a part): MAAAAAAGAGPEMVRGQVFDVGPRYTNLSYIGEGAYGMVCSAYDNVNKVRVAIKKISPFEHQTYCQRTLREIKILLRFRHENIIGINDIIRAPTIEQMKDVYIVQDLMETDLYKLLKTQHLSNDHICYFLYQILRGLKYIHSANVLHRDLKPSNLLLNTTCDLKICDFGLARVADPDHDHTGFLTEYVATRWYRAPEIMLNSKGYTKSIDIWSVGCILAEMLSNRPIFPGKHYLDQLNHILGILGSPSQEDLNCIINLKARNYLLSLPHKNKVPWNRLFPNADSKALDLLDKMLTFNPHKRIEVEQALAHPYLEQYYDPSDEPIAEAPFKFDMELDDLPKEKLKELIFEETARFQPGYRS
Sequence of Ephrin type-B receptor 1 (Homo sapiens) (P54762 whole entry, the tested form may be a part): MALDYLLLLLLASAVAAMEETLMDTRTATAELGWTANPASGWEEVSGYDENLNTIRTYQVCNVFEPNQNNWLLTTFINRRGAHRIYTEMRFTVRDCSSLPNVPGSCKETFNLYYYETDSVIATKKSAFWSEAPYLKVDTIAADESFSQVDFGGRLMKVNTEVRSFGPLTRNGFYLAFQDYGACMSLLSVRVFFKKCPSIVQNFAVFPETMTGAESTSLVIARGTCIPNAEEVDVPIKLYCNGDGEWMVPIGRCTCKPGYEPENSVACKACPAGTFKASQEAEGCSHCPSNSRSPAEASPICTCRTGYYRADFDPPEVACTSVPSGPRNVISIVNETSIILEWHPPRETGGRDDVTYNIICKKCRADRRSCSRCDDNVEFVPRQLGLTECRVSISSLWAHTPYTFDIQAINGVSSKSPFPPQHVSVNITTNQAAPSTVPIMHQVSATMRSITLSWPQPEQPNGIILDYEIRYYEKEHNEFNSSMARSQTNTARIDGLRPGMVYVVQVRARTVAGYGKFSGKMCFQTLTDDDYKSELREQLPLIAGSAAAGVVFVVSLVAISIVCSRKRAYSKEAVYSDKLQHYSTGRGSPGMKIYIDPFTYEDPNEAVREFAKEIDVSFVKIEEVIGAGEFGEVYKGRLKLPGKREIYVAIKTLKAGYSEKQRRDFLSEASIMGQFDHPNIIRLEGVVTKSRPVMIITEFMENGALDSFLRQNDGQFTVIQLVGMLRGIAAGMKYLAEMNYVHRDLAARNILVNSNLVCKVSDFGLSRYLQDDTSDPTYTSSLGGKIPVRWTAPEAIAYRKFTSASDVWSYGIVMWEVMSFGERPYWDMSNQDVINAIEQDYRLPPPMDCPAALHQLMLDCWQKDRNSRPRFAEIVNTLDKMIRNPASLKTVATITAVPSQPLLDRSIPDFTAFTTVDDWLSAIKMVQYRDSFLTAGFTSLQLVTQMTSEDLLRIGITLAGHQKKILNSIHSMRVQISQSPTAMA
Sequence of Dual specificity protein kinase CLK3 (Homo sapiens) (P49761 whole entry, looked up, the tested form may be a part): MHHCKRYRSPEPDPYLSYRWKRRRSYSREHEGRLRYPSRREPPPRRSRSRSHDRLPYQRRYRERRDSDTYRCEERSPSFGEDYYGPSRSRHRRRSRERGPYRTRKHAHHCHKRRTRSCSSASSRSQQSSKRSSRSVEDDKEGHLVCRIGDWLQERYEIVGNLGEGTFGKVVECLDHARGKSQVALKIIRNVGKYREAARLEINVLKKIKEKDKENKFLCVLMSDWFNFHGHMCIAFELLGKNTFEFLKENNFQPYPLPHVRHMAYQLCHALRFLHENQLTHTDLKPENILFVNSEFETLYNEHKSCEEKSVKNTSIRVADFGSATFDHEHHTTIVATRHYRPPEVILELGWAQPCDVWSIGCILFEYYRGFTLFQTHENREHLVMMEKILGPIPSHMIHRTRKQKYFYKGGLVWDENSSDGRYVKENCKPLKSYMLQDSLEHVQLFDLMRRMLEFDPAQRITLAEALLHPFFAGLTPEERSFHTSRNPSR

Structure (SMILES)	Activity [1] [%]	Activity [2] [%]	Activity [3] [%]	Activity [4] [%]	Activity [5] [%]	Activity [6] [%]	Activity [7] [%]	Activity [8] [%]	Activity [9] [%]	Activity [10] [%]	Activity [11] [%]	Activity [12] [%]	Activity [13] [%]	Activity [14] [%]	Activity [15] [%]	Activity [16] [%]	Activity [17] [%]	Activity [18] [%]	Activity [19] [%]	Activity [20] [%]	also measured
CCC(=O)Nc1ccc(C(=O)Nc2ccc(Nc3ncc4c(n3)N(C)c3ccc(C)cc3C(=O)N4C)cc2)cc1	59	100	97	100	86	89	97	91	79	83	80	87	74	84	93	91	95	100	85	100	Activity [21]: 100%; Activity [22]: 70%; Activity [23]: 87%; Activity [24]: 91%; Activity [25]: 100%
C=CC(=O)Nc1ccc(C(=O)Nc2ccc(Nc3ncc4c(n3)N(C)c3ccc(C)cc3C(=O)N4C)cc2)cc1	100	100	100	94	92	98	100	87	99	100	92	99	94	88	100	89	97	100	85	95	Activity [21]: 89%; Activity [22]: 100%; Activity [23]: 96%; Activity [24]: 88%; Activity [25]: 75%
